Tested on: MS2 coat protein
Assay: apparent Kd, MS2 coat protein; higher = weaker binding; RNA-MaP array; FMN 200 µM where present
How it was run: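 On Illumina sequencing-chip clusters, designs were transcribed by stalled E. coli RNA polymerase and titrated with SNAP-549-labelled MS2 coat protein (0.7 or 1.5 nM, doubling to 3 µM), without and then with constant ligand, in 100 mM Tris-HCl pH 7.5, 80 mM KCl, 4 mM MgCl2, BSA, DTT, yeast tRNA and Tween-20. Apparent Kd is the median of filtered per-cluster curve fits to green signal normalised to red-channel RNA signal and control-cluster median Fmax.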

[1] = designed as: OFF switch for flavin mononucleotide, no ligand
[2] = ligand present: flavin mononucleotide, designed as: OFF switch for flavin mononucleotide
[3] = designed as: ON switch for flavin mononucleotide, no ligand
[4] = ligand present: flavin mononucleotide, designed as: ON switch for flavin mononucleotide

Sequence	apparent Kd [1] [nM]	apparent Kd [2] [nM]	apparent Kd [3] [nM]	apparent Kd [4] [nM]
UUUUAGUGAGGAUAUGUGGCUUCGAUCGUGAGAUCGAGGCUACAGAAGGCACAUGAGGAUCACCCAUGUUCCUG	15.7	55.7		
GGGUCAACAUGAGGAUCACCCAUGUAGGAUAUCGCUAUUGUAAUCAUGAAACAUGAUUACAAUAGCGAGAAGGACAUAUGCGGG	42	74.1		
ACUGUCCGAGAGAAGGGAACAUGAGGAUCACCCAUGUUACCUCACCUGGUGACGGAACUCCAAGUUCAGGAUAUCUCGAGCGGU	4.72	6.53		
CUGACGGCAGGAUAUACAUGAGGAUCACCCAUGUAAAUUUUUCGUUUACCUUGACCGUGUAGAAGGGCCCAACC	14.8	14.7		
CUGGGCGGAGGAUAUACAGGUUGGGCAUAAGUUCGGCUGGGACAUGAGGAUCACCCAUGUAGAAGGUUGUUUAG	25.3	23.1		
AGGUAACAUGAGGAUCACCCAUGUCAGGAUAUCAGUAAGAUGAGUAUAGAAGAGAGUAUGAGAAGGGACUAUAU	31	25.6		
GCUAUCGGGUGAGGAUAUAUGAUUGUGAUUAAAAUAGAAGGCAUCUCAGAAGACAUGAGGAUCACCCAUGUAGUUAAGAUGGCU			15.3	12.8
UUGGACGUCGUAGGAUAGGUAGGAUAUUCCUACAUGAGGAUCACCCAUGUUGACAUGGAAGAAGGACAGAAGGACGAUGUCCAU			142	5.7
AGUCGGAGCAGAGGAUAUACAUGAGGAUCACCCAUGUAAUAUGAUCUAGCCUGGAAACAGGCAAUGUAGAAGGCUGCUCCGACA	90.3	709		
UUAUUAUGUGUAGGAUAUGCAUAUUAUCAUUAUGCAGAAGGACAUGAGGAUCACCCAUGUAUAUUAUUAUUAUAUAUUAUAUAU	15.5	12.6		
UUUAUAUGAGGAUAUCCGAGGAGCCACAUGAGGAUCACCCAUGUCGUCUUUUGUGAUAGUGGAGAAGGUGUGUCAG	27.7	31.6		
AGUGGCUACACAGGAUAUCCCAGCCUCUUGGUGGGAGAAGGGUGAGGUCAGAGACAUGAGGAUCACCCAUGUCUUACAGGAGGA			15.8	8.33
GCACUUGCGUAGAAGGUACUAUAUAAUGCAGUGUAAGGAUAUACAUACAUGAGGAUCACCCAUGUAAAUGGAAUUUGCAAGUGC			11.8	9.15
CACCGUUAAGUAGGAUAUCGUACAUGAGGAUCACCCAUGUAAUAAAUGAGAAUUUCGGAUGUAUGCGAGAAGGACUAAAUCGGC	49.3	43		
GACUUGGCUACAUGAGGAUCACCCAUGUUUGACUGGAUCGAUCAGGAUAUAGUGAUUUGCAACAAUUAGAAGGGAUAUUUACGG			49.8	51.6
UUUUAACAUGAGGAUCACCCAUGUGAGGAUAUCGAAAUUUAUAUUAAUAUUUUUAUUACGAGAAGGCACAUUUU	73.5	69.8		
AAAAAAAAAGUAGAGGAUAUCCGAGUGGUAACAUGAGGAUCACCCAUGUGAAGAAAGGAAGAUGAGGAGAAGGCUACAAAAAAAAA			47.5	21.9
ACAUACUUUCGAGGAUAUCGGUGAUAAUUUUUACGAGAAGGCGAUAAAAGAUAUAAUCUUAUAGACAUGAGGAUCACCCAUGUA			30.5	26.4
CUUUCUUGCAAGGAUAUGCAAUUUAUUAUUUAUGCAGAAGGUGCUACAUGAGGAUCACCCAUGUUUCUGGGUUU	146	208		
UGUCGGAGCAGAGGAUAUUACAUGAGGAUCACCCAUGUAUGAACCAAUAGCUGGAAACAGCAAUGCAAGAAGGCUGCUCCGACA	5.05	6.53		
CGAUAUUAUGUCAGGAUAUACAUUGCGAAAGCAAUGUAGAAGGGACAUGAGGAUCACCCAUGUUCCUACUAUCG	12.3	15.7		
AUCAUCCUAGGAUAUACAUGGAUAUACAUUCAUGUGGACCUACAUGAGGAUCACCCAUGUAGAAGGAGGAUGAU	33.4	88.8		
GCCAUCGCAUGAGGAUAUGCUCCGGUUUCCGGAGCAGAAGGCGUGUCAUUAGACAUGAGGAUCACCCAUGUAGUUAAGAUGGCA			489	21.3
GUAUCGUGAGGAUAUCAUGAUUGACUUAGUUUAUGUCAGCGUGAGAAGGCACAUGAGGAUCACCCAUGUGAUUA	24.7	54.9		
GCACGGCAUGUAGGAUAUGCAUAGCAUUGCUAUGCAGAAGGACAUGAGGAUCACCCAUGUAUGUAUUCCAUACAUUUCCCGUGC	5.5	7.65		
AAGGAGUCAGGAUAUGCUGCUCGUCACUUGCGUGAUGAGUAGCAGAAGGGACAUGAGGAUCACCCAUGUAAAGA	51.2	61.4		
ACUCCUCCUGUUAGGAUAUGCAUCGGGCUUCCGCAGCAGAAGGAACAUGAGGAUCACCCAUGUCAAAUAAAAUC	19.6	155		
UUACUAUUACAGAAGGUUUAAUAAUAUAUAAAAGAAGGAUAUGUAACAUGAGGAUCACCCAUGUUUCACCCACAUGAGGAUCAU	10.8	10.4		

Sequence	apparent Kd [1] [nM]	apparent Kd [2] [nM]	apparent Kd [3] [nM]	apparent Kd [4] [nM]
GUGUACAGAGGAUAUACAUGAGCUAGGAAACUAGCAAACUCACAUGAGGAUCACCCAUGUAGAAGGCUGUACAC	264	54.7		
AGCUGUGGCCGAGGAUAUCUAUCUCCAAUAACCGAAAUAUAAUCGGACAUGAGGAUCACCCAUGUAGAGAAGGCGGUCUCAGCA	20.7	36		
UUGAAAUUGUAAGGAUAUACUCUGUGAUGAAGAGUAGAAGGUACUUACAUGAGGAUCACCCAUGUUUAACGAGAUACUAAUCGU			32	16.6
AAUGUGUGUCGAGGAUAUAUAACAUGACAACAAACACAUACAUGAGGAUCACCCAUGUCCCAUGUAUAGAAGGCGAUGUGUGUG			219	434
ACACUACAUGAGGAUCACCCAUGUCAGGAUAUCGAUAUCACAACUCAUCAACCUCACUCGAGAAGGGACACAUA	24	23.8		
UCCAACCCUGUGAGGAUAUCGUCCAUUUUUUGUUACGAGAAGGCACAUGAGGAUCACCCAUGUUUUUUAUUUUU	21.9	134		
GUCAGCUCGUGAGGAUAUACAACACAGCUUCGGCAGUGUAUUAAGAUCACAUGAGGAUCACCCAUGUAGAAGGCACGAGCUGAU	13.1	209		
AAAAUCAAAUCAGGAUAUUCAUACACUACAUACGGAGAAGGGAUACAAUCAUGAGGACAUGAGGAUCACCCAUGUUGUGACCAU			102	54.8
CAAUUGGCACAGAAGGGUGACAUGAGGAUCACCCAUGUAGCGUGGCACUUAGGAGGAGCCACGCCACAGGAUAUGUGCGGGCAC			76.4	111
UUACUUGUGCAGAAGGGCAUUGAAUUAGGUUUUUAGGUUGAUCAGAAAUGCAGGAUAUGUUAAACAUGAGGAUCACCCAUGUAC			66.9	13.9
CCUUAACAUGAGGAUCACCCAUGUGAGGAUAUGAUGCAGCAGUGGUCUACGCUGUGCAUCAGAAGGUACAUGGU	35.9	145		
CAGCUGAAAGUCAGGAUAUCUAGAGCCUCGGCUCUAGAGAAGGGACAUGAGGAUCACCCAUGUCACUCCAGCUG	18.4	20		
GCAUGUAAGCAGAAGGGCAGAUAUUUUGAUACUGCAGGAUAUGCAGAAUCAUAUCCACAUGAUAACAUGAGGAUCACCCAUGUA	32.3	29		
AACAGUACAGGAUAUACAUGAGGAUCACCCAUGUGAAGAAUAAGUGGCGUACCACAAAGUAGAAGGGUACUGGA	29.3	120		
ACAUGCAUAGCGAUAUGAUCGAGAGAUCAUGUCGCUAAAGUUAGAAGGACAUGAGGAUCACCCAUGUAGGAUAUGGGUGCAUGA			641	48.7
GGAUAGGACAGAGGAUAUACGUGCUAGACAUACUAGCAAAAUUUCCUCACAUGAGGAUCACCCAUGUAGAAGGCUGUCCUAUCG	18.7	440		
GACUCUAAGUUUGUCACUUAGAGAGAGGAUAUGGAAAACUUGACAUGAGGAUCACCCAUGUAUAAUCAGAAGGCUCGAGUACGA			9.95	8.98
GGGAAGGGCGGAGGAUAUCGACAUGAGGAUCACCCAUGUAUCACCCAUGUAUGAGAAGGUUGGAAGGAUUAAAACGUGAGGGUC	57.6	44.3		
CCUUUGAAGAUCCUAGAUUUCGACAUGAGGAUCACCCAUGUGCAGGAUAUCGUGCCAGUGAUGUGCGAGAAGGGCAGUCUCUGC	50.8	55		
AUAUUAAGUGUGAGGAUAUGCUGGUCCUUGGAUCAGCAGAAGGCACAUGAGGAUCACCCAUGUAAUAUAUUUAA	102	306		
AUUGAGCUAGGAUAUACAUGAGGAUCACCCAUGUAGCAAAAUAGCUAUACAUGAUCGGGUAGAAGGAGCGCGAG	13.6	20.5		
CACUCGUGUCUAGGAUAUGAGUGACAAGCGCGAGAUUUUCUCACCGCUAGCUCAGAAGGAGACAUGAGGAUCACCCAUGUAAGG	165	20.3		
GCUGUAAGAGGAUAUACAUGGUAUUGACUGGCACCGGUUAGACAUGAGGAUCACCCAUGUAGAAGGCUUGUAUG	86.3	248		
GACAUUGACAAGAAGGCAAACAUGAGGAUCACCCAUGUUCUGCAUGUAUAUUGAGGAUAUUGCCAAUGCAUGUGGAUCACCCAA	6.63	10.8		
AAGUCAGCAGGAUAUGCGAUGGUGGGCUAGGUAGCUUGCCCACAUGAGGAUCACCCAUGUAGAAGGGCUGGCUA	72	48.7		
GCUUUAUUGGUCAGGAUAUACAUUUGUUACUCUUUGUAGAAGGGACAUGAGGAUCACCCAUGUACAUUACAUUC	23.2	24.3		
UGGAAAUGCGAGAAGGACAUGAGGAUCACCCAUGUAGGAUAUCGACCUAGGUGCAGAUCGUUAUAGGAUCUCUUCGCUUGUAGG			16.5	7.08
